Data as given in ChEMBL document CHEMBL2163205 (J Med Chem, 2012).
≈ marks a conversion by molar mass, not a printed value.

Legend:
[1] = Intrinsic clearance in human liver microsomes assessed as metabolic turnover
[2] = Lipophilicity, log D of the compound at pH 7.4; details: buffer
Procathepsin L = Procathepsin L (Homo sapiens, UniProt P07711); assay: Inhibition of human recombinant CatL assessed as suppression of enzyme-mediated Z-Phe-Arg-AMC cleavage by QFRET assay
Procedure, shortened: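 Recombinant human Cat L at 0.1 nM final was preincubated with compound for 30 min, then Z-Phe-Arg-AMC (10 μM final) was added. QFRET cleavage was run 1 h at room temperature and stopped with acetic acid. Fluorescence read at ex 360/em 425 nm; IC50 by variable-slope nonlinear regression.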

Cathepsin B = Cathepsin B (Homo sapiens, UniProt P07858); assay: Inhibition of human recombinant CatB assessed as suppression of enzyme-mediated Z-Arg-Arg-AMC cleavage by QFRET assay
Procedure, shortened: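 Recombinant human Cat B at 0.5 nM final was preincubated with compound for 30 min at room temperature. Z-Arg-Arg-AMC (100 μM final) was added in potassium phosphate buffer, pH 6.4, incubated 1 h, then stopped with acetic acid. Fluorescence read at ex 360/em 425 nm with background correction; IC50 by nonlinear regression.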

Cathepsin S = Cathepsin S (Homo sapiens, UniProt P25774); assay: Inhibition of human recombinant CatS assessed as suppression of enzyme-mediated Z-Val-Val-Arg-AMC cleavage by QFRET assay
Procedure, shortened: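 Recombinant human Cat S at 0.5 nM final was preincubated with compound for 30 min at room temperature. Z-Val-Val-Arg-AMC (100 μM final) was added in potassium phosphate buffer, pH 6.4, incubated 1 h, then stopped with acetic acid. AMC fluorescence read at ex 360/em 425 nm; IC50 by nonlinear regression.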

[3] = Intrinsic clearance in rat hepatocytes assessed as metabolic turnover measured per 10^6 cells; format: ADME, cell-based, Hepatocyte
Procedure, shortened: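 Intrinsic clearance from in vitro hepatocyte incubation, expressed in μL/min/10⁶ cells. Each value is the mean of at least n = 2 experiments.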

[4] = Aqueous solubility of the compound at pH 7.4; details: buffer
[5] = Intrinsic clearance in rat liver microsomes assessed as metabolic turnover
[6] = Oral bioavailability in Alderley Park Han Wistar rat at 2.0 mg/kg administered as single dose; format: ADME, organism-based; details: in vivo
Procedure, shortened: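 Fed male Alderley Park Han Wistar rats dosed po at 2.0 mg/kg as a suspension in 5% DMSO/95% HPMC/TWEEN; iv reference dose 2.0 mg/kg in 40% DMA/water. Single doses, at least two experiments of two animals each.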

[7] = Fraction unbound at serum; format: ADME, cell-free
Procedure, shortened: (§1)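 Serum or plasma protein binding reported as percentage free. Each value is the mean of at least n = 2 experiments.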

Cathepsin K = target: T1, Cathepsin K (Homo sapiens, UniProt P43235); assay: Inhibition of human recombinant CatK assessed as suppression of enzyme-mediated Z-Phe-Arg-AMC cleavage incubated for 1 hrs by QFRET assay
T1 sequence (P43235 whole entry): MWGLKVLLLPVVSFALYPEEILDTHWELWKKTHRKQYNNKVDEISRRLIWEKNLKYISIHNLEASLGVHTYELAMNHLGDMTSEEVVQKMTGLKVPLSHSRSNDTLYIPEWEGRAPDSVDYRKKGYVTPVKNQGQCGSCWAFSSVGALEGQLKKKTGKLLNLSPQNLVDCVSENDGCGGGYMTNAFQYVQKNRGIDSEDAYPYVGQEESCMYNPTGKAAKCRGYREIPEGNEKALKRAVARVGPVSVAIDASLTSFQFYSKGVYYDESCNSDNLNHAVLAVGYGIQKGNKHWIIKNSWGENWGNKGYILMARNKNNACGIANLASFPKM

[8] = Half life in Alderley Park Han Wistar rat at 2.0 mg/kg, iv administered as single dose; details: in vivo
[9] = Fraction unbound in rat serum; format: ADME, cell-free; procedure, shortened: as §1
[10] = Volume of distribution at steady state in Alderley Park Han Wistar rat at 2.0 mg/kg, po and 2.0 mg/kg, iv administered as single dose; format: ADME, organism-based; details: in vivo, read-out: Vdss
Procedure, shortened: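 Male Alderley Park Han Wistar rats, fed. Given single iv dose of 2.0 mg/kg as a solution in 40% DMA/water and single po dose of 2.0 mg/kg as a suspension in 5% DMSO/95% HPMC/TWEEN. At least two experiments, each with two animals.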

[11] = Fraction unbound in dog serum; format: ADME, cell-free, Canis lupus familiaris; procedure, shortened: as §1
[12] = Volume of distribution at steady state in Beagle dog at 1.0 mg/kg, po and 1.0 mg/kg, iv administered as single dose; format: ADME, organism-based, Canis lupus familiaris; details: in vivo, read-out: Vdss
Procedure, shortened: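 Beagle dogs, fasted. Given single iv dose of 1.0 mg/kg as a solution in 10% DMSO/90% Sorensons and single po dose of 1.0 mg/kg as a suspension in 5% DMSO/95% HPMC/TWEEN. At least two experiments, each with two animals.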

[13] = Intrinsic clearance in dog hepatocytes assessed as metabolic turnover measured per 10^6 cells
in vivo [14] = details: Alderley Park Han Wistar, rat, plasma, iv, 2 mg/kg
in vivo [15] = details: Beagle, dog, plasma, iv, 1 mg/kg
[16] = Oral bioavailability in Beagle dog at 1.0 mg/kg administered as single dose; details: in vivo
[17] = Half life in Beagle dog at 1.0 mg/kg, iv administered as single dose; details: in vivo
[18] = Fraction unbound in human serum; format: ADME, cell-free; procedure, shortened: as §1
[19] = Intrinsic clearance in human hepatocytes assessed as metabolic turnover measured per 10^6 cells
Homo sapiens = organism: Homo sapiens; assay: Selectivity ratio of IC50 for human recombinant CatS to IC50 for human recombinant CatK
Procedure, shortened: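 Quenched-FRET cleavage assays with in-house recombinant human enzymes at 0.5 nM final. Cat K used 50 μM Z-Phe-Arg-AMC at pH 5.5 (acetate/EDTA). Cat S used 100 μM Z-Val-Val-Arg-AMC at pH 6.4 (potassium phosphate). Compounds were preincubated 30 min at RT, then reacted 1 h, stopped with acetic acid and read at ex 360/em 425 nm. Twelve concentrations; IC50s from variable-slope nonlinear regression; ratio Cat S/Cat K.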

Procathepsin L, sequence (P07711 whole entry): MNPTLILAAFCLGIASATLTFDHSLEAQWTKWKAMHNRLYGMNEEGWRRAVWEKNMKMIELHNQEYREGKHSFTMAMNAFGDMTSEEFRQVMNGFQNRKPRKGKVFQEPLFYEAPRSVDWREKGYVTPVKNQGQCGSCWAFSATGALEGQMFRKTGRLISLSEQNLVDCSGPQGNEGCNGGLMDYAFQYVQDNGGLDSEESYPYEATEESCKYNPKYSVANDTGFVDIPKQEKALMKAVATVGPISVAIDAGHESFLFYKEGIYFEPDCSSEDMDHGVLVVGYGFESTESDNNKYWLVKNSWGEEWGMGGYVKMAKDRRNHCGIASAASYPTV
Cathepsin S, sequence (P25774 whole entry): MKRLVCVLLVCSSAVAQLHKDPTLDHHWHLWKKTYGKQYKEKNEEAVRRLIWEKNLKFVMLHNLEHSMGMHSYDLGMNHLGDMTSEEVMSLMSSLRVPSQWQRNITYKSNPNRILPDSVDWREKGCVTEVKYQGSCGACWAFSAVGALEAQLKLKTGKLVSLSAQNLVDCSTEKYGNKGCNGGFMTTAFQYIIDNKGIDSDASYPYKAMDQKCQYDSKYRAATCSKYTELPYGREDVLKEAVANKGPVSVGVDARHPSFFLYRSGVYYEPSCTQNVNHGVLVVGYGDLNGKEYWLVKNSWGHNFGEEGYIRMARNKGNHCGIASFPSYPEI

COc1ccc2[nH]c3c(c2c1)CN(C(=O)[C@@H]1CCCC[C@H]1C(=O)NC1(C#N)CC1)CC3
microsomal CLint [1]: 29 µL/min/mg
logD [2]: 2.4
IC50 (Procathepsin L): Not Active
IC50 (Cathepsin B): > 2900 nM
IC50 (Cathepsin S): > 4000 nM
hepatocyte CLint [3]: 20 µL/min/1e6 cells
solubility [4]: 822 µM (≈ 346 µg/mL)

N#CC1(NC(=O)[C@@H]2CCCC[C@H]2C(=O)N2CCc3[nH]c4ccccc4c3C2)CC1
microsomal CLint [1]: 26 µL/min/mg
logD [2]: 2.7
microsomal CLint [5]: 143 µL/min/mg
IC50 (Procathepsin L): Not Active
bioavailability [6]: 8.2%
IC50 (Cathepsin B): > 2900 nM
fraction unbound [7]: 0.23
IC50 (Cathepsin S): > 4000 nM
solubility [4]: 910 µM (≈ 355 µg/mL)
IC50 (Cathepsin K): 1 nM

N#CC1(NC(=O)[C@@H]2CCCC[C@H]2C(=O)N2CCc3[nH]c4ccc(F)cc4c3C2)CC1
half-life [8]: 0.6 h
fraction unbound [9]: 0.16
microsomal CLint [1]: 41 µL/min/mg
Vd [10]: 2.3 L/kg
fraction unbound [11]: 0.13
Vd [12]: 1.2 L/kg
logD [2]: 3
hepatocyte CLint [13]: 6.7 µL/min/1e6 cells
microsomal CLint [5]: > 250 µL/min/mg
clearance (in vivo [14]): 63 mL/min/kg
IC50 (Procathepsin L; read-out: IC50): > 40000 nM
bioavailability [6]: 3.8%
clearance (in vivo [15]): 10 mL/min/kg
bioavailability [16]: 82%
IC50 (Cathepsin B): 3520 nM
IC50 (Cathepsin S): > 4000 nM
half-life [17]: 1.8 h
hepatocyte CLint [3]: 126 µL/min/1e6 cells
fraction unbound [18]: 0.14
solubility [4]: 580 µM (≈ 237 µg/mL)
IC50 (Cathepsin K): < 1 nM
hepatocyte CLint [19]: < 2.5 µL/min/1e6 cells

CN1CCN(C(=O)[C@@H]2CCCC[C@H]2C(=O)NCC#N)CC1
microsomal CLint [1]: 7.9 µL/min/mg
logD [2]: -0.1
IC50 (Procathepsin L; read-out: IC50): > 40000 nM
IC50 (Cathepsin B): 7630 nM
IC50 (Cathepsin S): 2070 nM
hepatocyte CLint [3]: < 2 µL/min/1e6 cells
solubility [4]: 3560 µM (≈ 1040 µg/mL)
IC50 (Cathepsin K): 37 nM

CN(C)C(=O)[C@@H]1CCCC[C@H]1C(=O)NCC#N
microsomal CLint [1]: 5.1 µL/min/mg
logD [2]: < 0.5
microsomal CLint [5]: < 2 µL/min/mg
IC50 (Procathepsin L; read-out: IC50): > 40000 nM
Ratio IC50 (Homo sapiens): 14
IC50 (Cathepsin B): 9820 nM
IC50 (Cathepsin S): 3700 nM
solubility [4]: > 4600 µM
IC50 (Cathepsin K): 257 nM

N#CC1(NC(=O)[C@@H]2CCCC[C@H]2C(=O)N2CCc3oc4ccccc4c3C2)CC1
logD [2]: 3
microsomal CLint [5]: > 350 µL/min/mg
bioavailability [6]: 0%
fraction unbound [7]: 0.12
solubility [4]: 580 µM (≈ 227 µg/mL)
IC50 (Cathepsin K): 25 nM

N#CC1(NC(=O)[C@@H]2CCCC[C@H]2C(=O)N2CCc3[nH]c4cccc(F)c4c3C2)CC1
microsomal CLint [1]: 57 µL/min/mg
logD [2]: 3.2
microsomal CLint [5]: 322 µL/min/mg
IC50 (Procathepsin L): Not Active
IC50 (Cathepsin B): > 2900 nM
IC50 (Cathepsin S): > 4000 nM
solubility [4]: 128 µM (≈ 52.3 µg/mL)
IC50 (Cathepsin K): 10 nM

CS(=O)(=O)c1ccc2[nH]c3c(c2c1)CN(C(=O)[C@@H]1CCCC[C@H]1C(=O)NC1(C#N)CC1)CC3
microsomal CLint [1]: 14 µL/min/mg
IC50 (Procathepsin L): Not Active
IC50 (Cathepsin B): > 2900 nM
IC50 (Cathepsin S): > 4000 nM
hepatocyte CLint [3]: 3.5 µL/min/1e6 cells
solubility [4]: 193 µM (≈ 90.4 µg/mL)

N#CC1(NC(=O)[C@@H]2CCCC[C@H]2C(=O)N2CCc3[nH]c4ncccc4c3C2)CC1
fraction unbound [9]: 0.42
Vd [10]: 1.6 L/kg
fraction unbound [11]: 0.38
Vd [12]: 0.9 L/kg
logD [2]: 2.1
IC50 (Procathepsin L): Not Active
bioavailability [6]: 12%
bioavailability [16]: 59%
IC50 (Cathepsin B): > 2900 nM
IC50 (Cathepsin S): > 4000 nM
fraction unbound [18]: 0.33
solubility [4]: 1500 µM (≈ 587 µg/mL)
IC50 (Cathepsin K): 1 nM

C[C@H](C#N)NC(=O)[C@@H]1CCCC[C@H]1C(=O)N1CCc2[nH]c3ccc(F)cc3c2C1
microsomal CLint [1]: 12 µL/min/mg
logD [2]: 3.1
microsomal CLint [5]: > 250 µL/min/mg
IC50 (Procathepsin L; read-out: IC50): > 100000 nM
IC50 (Cathepsin B): 44900 nM
IC50 (Cathepsin S): > 100000 nM
solubility [4]: 460 µM (≈ 182 µg/mL)
IC50 (Cathepsin K): 16.2 nM

N#CC1(NC(=O)[C@@H]2CCCC[C@H]2C(=O)N2CCc3[nH]c4c(OC(F)(F)F)cccc4c3C2)CC1
microsomal CLint [1]: 19 µL/min/mg
logD [2]: 4
microsomal CLint [5]: 53 µL/min/mg
IC50 (Procathepsin L): Not Active
IC50 (Cathepsin B): > 2900 nM
IC50 (Cathepsin S): > 4000 nM
solubility [4]: 120 µM (≈ 56.9 µg/mL)
IC50 (Cathepsin K): 2 nM

N#CCNC(=O)[C@@H]1CCCC[C@H]1C(=O)N1CCCCC1
microsomal CLint [1]: < 2 µL/min/mg
logD [2]: 0.9
microsomal CLint [5]: 12 µL/min/mg
IC50 (Procathepsin L; read-out: IC50): > 100000 nM
IC50 (Cathepsin B): 8750 nM
IC50 (Cathepsin S): 2110 nM
solubility [4]: > 4900 µM
IC50 (Cathepsin K): 73 nM
